# In paper PMC4893637 (Theranostics, 2016):
# How the values were obtained:
# [1] = biological target: Recombinant human PSMA (rhPSMA) (Homo sapiens, UniProt Q04609); assay: NAALADase assay; type: biochemical
# [2] = biological target: PSMA positive LNCaP cells (Homo sapiens, UniProt Q04609); assay: Internalization assay on LNCaP cells; type: cell-based; details: 30 nM radiolabeled compound, 45 min; 177Lu-labeled, except CIM 99mTc-labeled
# How it was run: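 Poly-L-lysine-coated wells were seeded with 10⁵ LNCaP cells in RPMI (10% FCS, 1% L-glutamine) and held overnight at 37 °C. Cells took up 30 nM radiolabelled test compound in Opti-MEM for 45 min at 37 °C or 4 °C, with 2-PMPA block or DMSO, in triplicate. Surface-bound tracer came off in two 5-min 50 mM glycine pH 2.8 washes and internalized tracer in 0.3 M NaOH lysate. All fractions were gamma-counted against a ligand standard.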
# [3] = system: BALB/c nude mouse LNCaP xenograft; assay: MicroPET in LNCaP xenograft mouse; type: in vivo; details: 68Ga-labeled, i.v.
# How it was run: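 Purified 68Ga-labelled test conjugates (50 MBq/nmol) were sterile-filtered and 100 µl injected into the tail vein of BALB/c nude mice bearing LNCaP xenografts under 2% sevoflurane. Two tracers were compared in the same mouse. Blocking used 100-fold excess of unlabelled compound, imaged 2 h post-injection.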
# Sequence of PSMA positive LNCaP cells (Q04609 whole entry): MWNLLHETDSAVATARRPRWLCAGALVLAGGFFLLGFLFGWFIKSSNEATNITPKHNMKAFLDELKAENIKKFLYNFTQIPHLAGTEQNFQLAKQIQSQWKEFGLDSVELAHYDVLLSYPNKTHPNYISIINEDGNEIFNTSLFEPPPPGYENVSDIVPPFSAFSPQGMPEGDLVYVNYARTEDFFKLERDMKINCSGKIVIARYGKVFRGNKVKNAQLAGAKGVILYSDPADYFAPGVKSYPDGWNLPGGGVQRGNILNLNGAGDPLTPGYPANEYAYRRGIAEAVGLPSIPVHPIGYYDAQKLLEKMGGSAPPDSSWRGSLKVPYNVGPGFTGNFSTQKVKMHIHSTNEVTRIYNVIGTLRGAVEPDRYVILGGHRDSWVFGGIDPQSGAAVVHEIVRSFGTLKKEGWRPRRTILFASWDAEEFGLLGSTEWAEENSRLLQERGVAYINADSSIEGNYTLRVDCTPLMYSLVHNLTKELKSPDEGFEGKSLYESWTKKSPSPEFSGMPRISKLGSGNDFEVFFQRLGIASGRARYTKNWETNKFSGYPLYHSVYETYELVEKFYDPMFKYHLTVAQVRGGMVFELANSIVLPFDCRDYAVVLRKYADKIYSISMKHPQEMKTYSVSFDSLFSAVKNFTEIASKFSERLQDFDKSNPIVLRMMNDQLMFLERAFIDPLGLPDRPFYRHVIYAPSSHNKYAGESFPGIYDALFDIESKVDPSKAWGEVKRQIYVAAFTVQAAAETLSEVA
# Sequence of Recombinant human PSMA (rhPSMA) (Q04609 whole entry): as above
smiles,measurement,setting,value
O=C(O)CC[C@H](NC(=O)N[C@@H](CCCCNC(=O)[C@H](Cc1ccc2ccccc2c1)NC(=O)[C@H]1CC[C@H](CNC(=O)CN2CCN(CC(=O)O)CCN(CC(=O)O)CCN(CC(=O)O)CC2)CC1)C(=O)O)C(=O)O [DOTA conjugate],IC50,[1],0.8 ± 0.3 nM
same,Absolute value of compound inside of the cells (amount internalized),[2],3.7 ± 4.6%
same,Time after which the amount in the tumor begins to decrease,[3],approximately 15 min
